# Source: ChEMBL document CHEMBL5705886, “GSK1070916, a potent Aurora B/C kinase inhibitor with broad antitumor activity in tissue culture cells and human tumor xenograft models” (Mol Cancer Ther, 2009)
# Activity calls are given as the source filed them. The calls are words filed in the database; no cut-off is given here.
# Key:
# [1] = Toxicity in SCID nude mouse xenografted with human MCF7 cells assessed as drug tolerance at 50 to 100 mg/kg, ip administered once daily for 5 consecutive days with 2 days off scheduled for 3 cycles measured upto 60 days; type: organism-based; settings: in vivo, 1440 h, dose 50-100 mg/kg, time < 60 day
# MC-CAR = test: Antiproliferative activity against human MC-CAR cells assessed as inhibition of cell viability measured for 6 to 7 days by cell titer glo assay; type: functional, cell-based
# Outline: (§1)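 Cells seeded in recommended growth medium, incubated overnight at 37°C in 5% CO2, then exposed to serial dilutions of inhibitor for 6–7 d. A parallel plate was read with CellTiter-Glo at compound addition as a T=0 value. The luminescent viability readout had no-cell background subtracted and was expressed as % of DMSO control.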
# SK-MEL-28 = test: Antiproliferative activity against human SK-MEL-28 cells assessed as inhibition of cell viability measured for 6 to 7 days by cell titer glo assay; type: functional, cell-based
# Outline: (§2)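 Cells seeded in recommended growth medium, held overnight at 37°C in 5% CO2, then exposed to serial dilutions of inhibitor for 6–7 d. A time-zero plate was read with CellTiter-Glo at dosing. Luminescent viability read at the end. No-cell wells subtracted as background, data expressed as percent of DMSO control.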
# EB-3 = test: Antiproliferative activity against human EB-3 cells assessed as inhibition of cell viability measured for 6 to 7 days by cell titer glo assay; type: functional, cell-based
# Outline: (§3)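 Tumor lines plated in recommended growth media, overnight at 37°C, 5% CO2, then given serial dilutions; a T=0 plate read with CellTiter-Glo at dosing. After 6–7 d of exposure, viability read by CellTiter-Glo luminescence. No-cell wells subtracted, data expressed as % of DMSO control.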
# Pfeiffer = test: Antiproliferative activity against human Pfeiffer cells assessed as inhibition of cell viability measured for 6 to 7 days by cell titer glo assay; type: functional, cell-based; outline: as §2
# SU-DHL-6 = test: Antiproliferative activity against human SU-DHL-6 cells assessed as inhibition of cell viability measured for 6 to 7 days by cell titer glo assay; type: functional, cell-based; outline: as §2
# BXPC-3 = test: Antiproliferative activity against human BXPC-3 cells assessed as inhibition of cell viability measured for 6 to 7 days by cell titer glo assay; type: functional, cell-based; outline: as §3
# 786-0 = test: Antiproliferative activity against human 786-0 cells assessed as inhibition of cell viability measured for 6 to 7 days by cell titer glo assay; type: functional, cell-based; outline: as §3
# [2] = Toxicity in SCID nude mouse xenografted with human NCI-H460 cells assessed as drug tolerance at 25 to 100 mg/kg, ip administered once daily for 5 consecutive days with 2 days off scheduled for 3 cycles measured upto 60 days; type: organism-based; settings: in vivo, 1440 h, dose 25-100 mg/kg, time < 60 day
# Farage = test: Antiproliferative activity against human Farage cells assessed as inhibition of cell viability measured for 6 to 7 days by cell titer glo assay; type: functional, cell-based; outline: as §3
# MCF7 = test: Antitumor activity in human MCF7 cells xenografted in SCID mouse assessed as reduction in tumor growth at 50 to 100 mg/kg, ip administered once daily for 5 consecutive days with 2 days off scheduled for 3 cycles measured upto 60 days; type: functional, organism-based; settings: dose 50-100 mg/kg, time <= 60.0 day
# [3] = Toxicity in SCID nude mouse xenografted with human HL-60 cells assessed as body weight loss at 100 mg/kg, ip administered once daily for 5 consecutive days with 2 days off scheduled for 2 cycles measured upto 60 days; type: organism-based; settings: in vivo, 1440 h, time < 60 day
# CTV-1 = test: Antiproliferative activity against human CTV-1 cells assessed as inhibition of cell viability measured for 6 to 7 days by cell titer glo assay; type: functional, cell-based; outline: as §3
# SU-DHL-5 = test: Antiproliferative activity against human SU-DHL-5 cells assessed as inhibition of cell viability measured for 6 to 7 days by cell titer glo assay; type: functional, cell-based; outline: as §2
# [4] = Toxicity in SCID nude mouse xenografted with human A549 cells assessed as drug tolerance at 25 to 100 mg/kg, ip administered once daily for 5 consecutive days with 2 days off scheduled for 3 cycles measured upto 60 days; type: organism-based; settings: in vivo, 1440 h, dose 25-100 mg/kg, time 60 day
# SK-BR-3 = test: Antiproliferative activity against human SK-BR-3 cells assessed as inhibition of cell viability measured for 6 to 7 days by cell titer glo assay; type: functional, cell-based; outline: as §2
# [5] = Antiproliferative activity against human ALL-SIL cells assessed as inhibition of cell viability measured for 6 to 7 days by cell titer glo assay; type: functional, cell-based; outline: as §3
# HL-60 = test: Antiproliferative activity against human HL-60 cells assessed as inhibition of cell viability measured for 6 to 7 days by cell titer glo assay; type: functional, cell-based; outline: as §1
# [6] = Toxicity in SCID nude mouse xenografted with human COLO 205 cells assessed as drug tolerance at 25 to 100 mg/kg, ip administered once daily for 5 consecutive days with 2 days off scheduled for 2 cycles measured upto 60 days; type: organism-based; settings: in vivo, 1440 h, dose 25-100 mg/kg, time 60 day
# PC-3 = test: Antiproliferative activity against human PC-3 cells assessed as inhibition of cell viability measured for 6 to 7 days by cell titer glo assay; type: functional, cell-based; outline: as §2
# CMK = test: Antiproliferative activity against human CMK cells assessed as inhibition of cell viability measured for 6 to 7 days by cell titer glo assay; type: functional, cell-based; outline: as §3
# ST486 = test: Antiproliferative activity against human ST486 cells assessed as inhibition of cell viability measured for 6 to 7 days by cell titer glo assay; type: functional, cell-based; outline: as §2
# NCI-H1299 = test: Antiproliferative activity against human NCI-H1299 cells assessed as inhibition of cell viability measured for 6 to 7 days by cell titer glo assay; type: functional, cell-based; outline: as §1
# KU812 cell line = test: Antiproliferative activity against human KU812 cell line assessed as inhibition of cell viability measured for 6 to 7 days by cell titer glo assay; type: functional, cell-based; outline: as §1
# NCI-H1155 = test: Antiproliferative activity against human NCI-H1155 cells assessed as inhibition of cell viability measured for 6 to 7 days by cell titer glo assay; type: functional, cell-based; outline: as §1
# MHH-PREB-1 = test: Antiproliferative activity against human MHH-PREB-1 cells assessed as inhibition of cell viability measured for 6 to 7 days by cell titer glo assay; type: functional, cell-based; outline: as §1
# COLO 205 = test: Induction of apoptosis in human COLO 205 cells assessed as PARP cleavage at 10 nmol/L incubated for 24 hrs by Western blot analysis; type: functional, cell-based
# HCT-116 = test: Antiproliferative activity against human HCT-116 cells assessed as inhibition of cell viability measured for 6 to 7 days by cell titer glo assay; type: functional, cell-based; outline: as §3
# A549 = test: Effect on cell cycle distribution in human A549 cells assessed as decrease in 2N DNA content incubated for 24 to 72 hrs by flow cytometry based analysis; type: functional; settings: dose 2-5000 nM, time 24-72 hrs
# SU-DHL-16 = test: Antiproliferative activity against human SU-DHL-16 cells assessed as inhibition of cell viability measured for 6 to 7 days by cell titer glo assay; type: functional, cell-based; outline: as §2
# RL = test: Antiproliferative activity against human RL cells assessed as inhibition of cell viability measured for 6 to 7 days by cell titer glo assay; type: functional, cell-based; outline: as §2
# HD-MY-Z = test: Antiproliferative activity against human HD-MY-Z cells assessed as inhibition of cell viability measured for 6 to 7 days by cell titer glo assay; type: functional, cell-based; outline: as §3
# KCL-22 = test: Antiproliferative activity against human KCL-22 cells assessed as inhibition of cell viability measured for 6 to 7 days by cell titer glo assay; type: functional, cell-based; outline: as §1
# U-266 = test: Antiproliferative activity against human U266B1 cells assessed as inhibition of cell viability measured for 6 to 7 days by cell titer glo assay; type: functional, cell-based
smiles,measurement,setting,value
CCn1cc(-c2ccnc3[nH]c(-c4cccc(CN(C)C)c4)cc23)c(-c2ccc(NC(=O)N(C)C)cc2)n1 [GSK-1070916],Activity,[1],Toxic
same,EC50,MC-CAR,9 nM
same,EC50,SK-MEL-28,7 nM
same,EC50,EB-3,7 nM
same,EC50,Pfeiffer,4 nM
same,EC50,SU-DHL-6,6 nM
same,EC50,BXPC-3,3 nM
same,EC50,786-0,57 nM
same,Activity,[2],Non-Toxic
same,EC50,Farage,7 nM
same,Activity,MCF7,inactive
same,Activity,[3],Toxic
same,EC50,CTV-1,4 nM
same,EC50,SU-DHL-5,5 nM
same,Activity,[4],Non-Toxic
same,EC50,SK-BR-3,4 nM
same,EC50,[5],2 nM
same,EC50,HL-60,10 nM
same,Activity,[6],Non-Toxic
same,EC50,PC-3,11 nM
same,EC50,CMK,27 nM
same,EC50,ST486,2 nM
same,EC50,NCI-H1299,23 nM
same,EC50,KU812 cell line,8 nM
same,EC50,NCI-H1155,40 nM
same,EC50,MHH-PREB-1,4 nM
same,Activity,COLO 205,Active
same,EC50,HCT-116,8 nM
same,Activity,A549,Active
same,EC50,SU-DHL-16,4 nM
same,EC50,RL,10 nM
same,EC50,HD-MY-Z,4 nM
same,EC50,KCL-22,5 nM
same,EC50,U-266,422 nM
